Assay results published in publication PMC3496166 (Scientific Reports, 2012).
Where two headings read alike, the source gives them in different places.

B1: SRL RNA wt (27 nt) (structured_RNA)
RNA: GGGCUCCUAGUACGAGAGGACCGGAGU

Experiments:
EF-G [1] = target: EF-G (Escherichia coli, UniProt P0A6M8); test: isothermal titration calorimetry; assay type: binding
Procedure, shortened: (§1)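 Assay used 6His-tagged E. coli protein, purified with an added Ni-NTA step. ITC ran at 5 or 25°C in pH 7.5 phosphate buffer (5 mM K2HPO4, 95 mM KCl, 5 mM MgCl2, 1 mM DTT, 10% glycerol). G nucleotide or 27-nt SRL RNA (50–500 μM in syringe) was titrated into protein (5–40 μM in cell), some runs with 500 μM nucleotide or 200 μM SRL added. Dilution heat subtracted; one-site nonlinear fit.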

IF2 [2] = target: IF2 (Escherichia coli, UniProt P0A705); test: isothermal titration calorimetry; assay type: binding
Chain of IF2 (Escherichia coli, UniProt P0A705) (P0A705 whole entry): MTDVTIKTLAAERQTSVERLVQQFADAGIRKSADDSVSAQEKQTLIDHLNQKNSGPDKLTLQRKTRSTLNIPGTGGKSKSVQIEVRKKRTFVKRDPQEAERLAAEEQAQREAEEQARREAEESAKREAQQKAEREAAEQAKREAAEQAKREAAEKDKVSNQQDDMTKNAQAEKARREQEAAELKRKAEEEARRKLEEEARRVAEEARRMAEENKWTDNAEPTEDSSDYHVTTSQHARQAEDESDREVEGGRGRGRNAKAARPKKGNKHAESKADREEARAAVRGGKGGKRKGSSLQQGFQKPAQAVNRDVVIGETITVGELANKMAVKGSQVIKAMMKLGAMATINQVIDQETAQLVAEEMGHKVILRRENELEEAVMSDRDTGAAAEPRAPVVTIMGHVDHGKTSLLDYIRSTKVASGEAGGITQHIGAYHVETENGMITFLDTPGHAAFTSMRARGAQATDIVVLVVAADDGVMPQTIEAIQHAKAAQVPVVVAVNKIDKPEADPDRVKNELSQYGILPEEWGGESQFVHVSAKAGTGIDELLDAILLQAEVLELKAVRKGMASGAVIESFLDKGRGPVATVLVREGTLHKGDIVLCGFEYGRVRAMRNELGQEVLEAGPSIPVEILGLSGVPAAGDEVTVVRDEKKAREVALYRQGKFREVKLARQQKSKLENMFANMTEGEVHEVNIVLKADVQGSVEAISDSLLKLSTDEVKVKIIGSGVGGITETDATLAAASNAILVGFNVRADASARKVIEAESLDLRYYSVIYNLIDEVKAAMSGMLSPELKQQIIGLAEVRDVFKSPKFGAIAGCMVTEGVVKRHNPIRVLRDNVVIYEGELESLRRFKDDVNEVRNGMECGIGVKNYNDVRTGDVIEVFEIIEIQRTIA
Procedure, shortened: as §1

EF-G [3] = target: T1, EF-G (E. coli, UniProt P0A6M8 1-704); test: ITC
T1 sequence (P0A6M8 whole entry): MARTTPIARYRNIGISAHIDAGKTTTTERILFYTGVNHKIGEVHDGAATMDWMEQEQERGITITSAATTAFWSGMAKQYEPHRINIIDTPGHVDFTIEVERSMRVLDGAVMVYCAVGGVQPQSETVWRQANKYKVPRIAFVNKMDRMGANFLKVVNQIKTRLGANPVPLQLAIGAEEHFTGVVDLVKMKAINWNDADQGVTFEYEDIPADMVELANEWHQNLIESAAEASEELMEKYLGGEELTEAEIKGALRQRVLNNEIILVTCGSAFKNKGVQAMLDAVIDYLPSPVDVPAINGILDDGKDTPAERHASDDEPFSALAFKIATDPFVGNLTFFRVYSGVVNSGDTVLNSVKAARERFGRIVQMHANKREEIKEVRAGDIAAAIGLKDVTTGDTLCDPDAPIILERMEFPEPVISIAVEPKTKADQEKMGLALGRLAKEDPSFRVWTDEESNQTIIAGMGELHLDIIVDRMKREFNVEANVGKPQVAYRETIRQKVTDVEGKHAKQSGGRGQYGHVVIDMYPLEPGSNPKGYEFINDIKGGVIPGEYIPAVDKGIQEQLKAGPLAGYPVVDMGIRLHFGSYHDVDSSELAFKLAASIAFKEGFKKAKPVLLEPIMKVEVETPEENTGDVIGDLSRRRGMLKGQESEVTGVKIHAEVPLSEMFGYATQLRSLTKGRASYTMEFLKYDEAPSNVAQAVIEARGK

EF-G [4] = target: T1, EF-G; test: ITC; remark: listed apart in the source
IF2 [5] = target: T2, IF2 (E. coli, UniProt P0A705 1-890); test: ITC
T2 sequence (P0A705 whole entry): as the sequence (P0A705 whole entry) above

EF-G [6] = target: T1, EF-G; test: ITC; remark: listed apart in the source
IF2 [7] = target: T2, IF2; test: ITC; remark: listed apart in the source

Chain of EF-G (Escherichia coli, UniProt P0A6M8) (P0A6M8 2-704): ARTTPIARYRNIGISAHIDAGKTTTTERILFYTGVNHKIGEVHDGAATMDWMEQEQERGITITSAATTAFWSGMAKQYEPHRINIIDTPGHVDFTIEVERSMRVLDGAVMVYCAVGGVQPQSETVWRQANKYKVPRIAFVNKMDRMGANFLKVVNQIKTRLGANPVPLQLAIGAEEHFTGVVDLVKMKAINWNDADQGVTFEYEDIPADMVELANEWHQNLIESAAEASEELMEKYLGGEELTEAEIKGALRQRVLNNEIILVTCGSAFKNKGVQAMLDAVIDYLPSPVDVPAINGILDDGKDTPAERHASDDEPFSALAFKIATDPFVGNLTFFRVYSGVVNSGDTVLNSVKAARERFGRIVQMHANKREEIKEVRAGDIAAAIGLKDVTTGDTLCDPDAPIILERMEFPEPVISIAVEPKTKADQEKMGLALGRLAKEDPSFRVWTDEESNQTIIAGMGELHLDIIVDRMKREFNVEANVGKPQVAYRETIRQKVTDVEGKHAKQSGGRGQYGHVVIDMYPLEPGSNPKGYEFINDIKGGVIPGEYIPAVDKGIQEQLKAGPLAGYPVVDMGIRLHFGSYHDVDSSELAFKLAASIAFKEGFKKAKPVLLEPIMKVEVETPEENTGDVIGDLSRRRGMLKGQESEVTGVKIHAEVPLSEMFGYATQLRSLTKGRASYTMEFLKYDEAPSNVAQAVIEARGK

| Molecule | Kd (EF-G [1]) | Kd (IF2 [2]) | Kd (EF-G [3]) | Kd (EF-G [4]) | Kd (IF2 [5]) | Kd (EF-G [6]) | Kd (IF2 [7]) |
| --- | --- | --- | --- | --- | --- | --- | --- |
| Nc1nc2c(ncn2[C@@H]2O[C@H](COP(=O)(O)OP(=O)(O)O)[C@@H](O)[C@H]2O)c(=O)[nH]1 [GDP] | 1800 nM | 1600 nM | – | – | – | – | – |
| Nc1nc2c(ncn2[C@@H]2O[C@H](COP(=O)(O)OP(=O)(O)OP(=O)(O)O)[C@@H](O)[C@H]2O)c(=O)[nH]1 [GTP] | 2700 nM | 6700 nM | – | – | – | – | – |
| B1 | – | – | 3700 nM | 5900 nM | 670 nM | 4200 nM | 1000 nM |
